# MsrA inhibitor: inhibits bovine methionine sulfoxide reductase A. purified bovine MsrA, absorbance read-out. inhibition, % at 15.5 µM. 0.75% of 360,000 active. AID 651718; in the data active means inhibition above about 4.5%;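 further: 0% = vehicle wells with enzyme and 100% = reference inhibitor wells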
# AI-2 QS mod: modulators of Vibrio harveyi AI-2 quorum sensing system | Vibrio harveyi JMH597 AI-2 luminescence/OD600 ratio, 9 h; stronger effect = lower value; strain lacks LuxN and CqsS sensors; 0 = neutral-control median | activity change, % at 7.5 µM | 0.4% of 300,000 active | AID 2094; in the data active means activity change below about -75%, passing the limit was not always enough;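 further: luminescence divided by OD600 gain over 9 h not by final OD600 alone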
# MsrA act: activates bovine MsrA enzyme | purified bovine MsrA, absorbance read-out | activation, % at 10.6 µM | 0.3% of 360,000 active | AID 602163; in the data active means activation above about 7.5%;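 further: 0% = vehicle and 100% = reference activator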
# AHR activator: human AHR activation. P35869. AHR-responsive luciferase reporter cells, luminescence. activation, % at 5 µM. 2.5% of 320,000 active; in the data active means activation above about 47%;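 further: 0% = vehicle wells and 100% = reference agonist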
# TbMetRS inhib: Trypanosoma brucei MetRS inhibition; purified T. brucei MetRS, ATP depletion, Kinase-Glo luminescence; AID 624268; inhibition, % at 11.9 µM; 0.4% of 360,000 active;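 active means inhibition above a per-plate cutoff of the control wells' mean inhibition plus 3 SD, cut at about 5.5% in these data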;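 further: 0% = DMSO wells median and 100% = median of wells with control inhibitor compound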
#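 Assay system: T. brucei methionyl-tRNA synthetase, purified | Medium: HEPES buffer with MgCl2, KCl, DTT, spermine, BSA, pyrophosphatase | Compound: 11.9 µM single point | Incubation: 15 min enzyme-compound preincubation, 2 h reaction, 10 min detection, 25 °C | Measured by: Kinase-Glo luciferase luminescence reporting remaining unconsumed ATP | Measure: % inhibition normalized to control-well medians | Replication: Singlicate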
# HTR2A ag: mouse HTR2A agonism via beta-arrestin recruitment | P35363 | CHO-K1 mHTR2A beta-arrestin complementation, luminescence; percent of 30 µM serotonin response | activation, % at 7.6 µM | 0.66% of 360,000 active | AID 624169;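 active means activation above a run cutoff, the mean activation of all tested compounds plus 3 SD, cut at about 14% in these data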;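 further: 0% = plate median of compound wells and 100% = 30 µM serotonin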
# Target sequence (P35363 whole entry, looked up): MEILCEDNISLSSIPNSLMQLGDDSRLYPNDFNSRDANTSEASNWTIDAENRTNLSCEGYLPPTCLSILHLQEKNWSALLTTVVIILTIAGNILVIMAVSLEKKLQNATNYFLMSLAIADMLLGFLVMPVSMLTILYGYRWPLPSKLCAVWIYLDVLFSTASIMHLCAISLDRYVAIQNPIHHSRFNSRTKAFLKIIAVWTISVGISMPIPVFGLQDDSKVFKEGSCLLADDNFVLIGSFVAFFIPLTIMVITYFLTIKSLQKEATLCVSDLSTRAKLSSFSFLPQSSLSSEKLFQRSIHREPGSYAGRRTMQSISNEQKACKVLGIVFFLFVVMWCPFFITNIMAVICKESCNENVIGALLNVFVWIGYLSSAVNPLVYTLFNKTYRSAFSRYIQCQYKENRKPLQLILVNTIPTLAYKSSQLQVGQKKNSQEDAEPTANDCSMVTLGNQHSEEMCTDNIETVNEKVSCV
# AHR act cf: confirmation of human aryl hydrocarbon receptor activators | shares compounds with AHR activator | human cells, AHR-responsive luciferase reporter, luminescence | activation, % at 9 µM | 87% of 2,300 active | AID 2845; in the data active means activation above about 49%;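 further: HepG2 hepatoma cells carrying a DRE-driven firefly luciferase reporter; 0% = vehicle wells and 100% = reference agonist wells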
# PXR act counter: activates human PXR in AHR activator counter-screen | 88% of 2,300 active | cell-based PXR reporter, luciferase luminescence | shares compounds with AHR activator | activation, % at 11.6 µM; in the data active means activation above about 11%;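 further: human hepatoma DPX-2 cells expressing full-length human PXR; 0% = DMSO and 100% = reference agonist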
# Starred values were filed as active, the others as inactive; . = no result shown. This is a sample that favours compounds with a hit; in the whole collection about 4.4% have one here.
SMILES,MsrA inhibitor,AI-2 QS mod,MsrA act,AHR activator,TbMetRS inhib,HTR2A ag,AHR act cf,PXR act counter
CCc1nnc(NS(=O)(=O)c2ccc(NS(=O)(=O)c3ccccc3[N+](=O)[O-])cc2)s1,-0.6,25.8,-1.3,10.7,-0.1,4.3,.,.
CCCCCC(=O)Nc1nc(C)c(-c2csc(Nc3ccccc3OC)n2)s1,1.2,4.9,-2.5,84.9*,-0.2,-7.0,96.4*,50.5*
COC(=O)c1cc2c(c3c4ccccc4n(S(=O)(=O)c4ccc(OC)cc4)c13)C(=O)N(C)C2,0.9,.,.,.,.,.,.,.
COc1ccc(NC(=O)CCCN2C(=O)CCC2=O)cc1Cl,-1.2,13.5,-1.2,0.7,-2.3,3.2,.,.
Clc1nnc(N/N=C/c2ccccc2)c2ccccc12,-1.2,8.8,-4.8,81.9*,-0.5,2.2,109.9*,22.8*
c1ccc(-c2nc3ccccc3nc2-c2ccc(CN3CCC4(CC3)CNc3ccccc34)cc2)cc1,0.5,.,.,.,.,.,.,.
COCCN1Cc2c(sc(C)c2C)N(C(=O)c2ccccc2)C1,0.7,10.9,0.9,82.1*,-0.7,-6.0,84.1*,38.5*
CCN(CC)S(=O)(=O)c1cccc(NC(=O)CSc2nc3ccccc3[nH]2)c1,1.9,9.8,-0.3,3.9,2.2,-1.7,.,.
Cc1cccc(Nc2nc(-c3ccc(F)c(C)c3)cs2)n1,0.2,18.0,-7.5,94.9*,-1.0,2.0,134.0*,33.7*
Brc1ccc(-c2nnc(-c3ccccc3)c(N3CCSCC3)n2)cc1,2.3,15.0,-1.6,123.4*,-0.2,0.2,93.3*,74.8*
CC(Oc1ccccc1F)C(=O)NNC(=O)c1ccc(-n2cncn2)c([N+](=O)[O-])c1 (stereo not drawn),-0.3,.,0.7,.,5.4,2.6,.,.
Cn1c(SCC(=O)NCCc2ccccc2)nc2c([nH]c3ccccc32)c1=O,-0.6,4.9,-1.9,118.2*,2.3,1.0,91.1*,114.7*
COc1ccc(NC(=O)CSc2nc3c([nH]c4ccccc43)c(=O)n2C)cc1,0.2,28.4,-2.0,20.0,0.1,-4.8,.,.
COc1ccc(C(=O)Nc2ccncc2)c(OC)c1,0.8,8.6,-4.1,-4.6,-0.6,-2.9,.,.
O=C(NCCc1ccc(F)cc1)C(=O)Nc1cc2c3c(c1)CC(=O)N3CCC2,-0.8,-1.4,-4.0,1.8,-0.4,1.8,.,.
CNc1ccccc1-c1nc2ccccc2n(C)c1=O,1.6,.,-1.5,112.6*,-0.1,-0.1,107.5*,41.4*
Cc1ccccc1NC(=S)N1CCN(C(=O)c2ccco2)CC1,0.6,9.4,-2.7,-4.2,-0.9,3.0,.,.
Cc1onc(-c2c(F)cccc2Cl)c1C(=O)OCC(=O)N(C)c1ccccc1,0.5,.,-0.5,.,-0.1,0.7,.,.
CC1(C(=O)NS(=O)(=O)C2CC2)CCN(C(=O)c2ccccc2F)C1 (stereo not drawn),0.8,.,-6.3,.,-0.2,7.1,.,.
Clc1cc(Cl)c2nc(N3CCCC3)sc2c1,-0.7,13.6,-1.8,88.0*,-0.4,-2.5,95.5*,27.8*
CC1(C)CC(=O)C2=C(C1)N1C(=C(C#N)C2c2ccc(Cl)cc2)N=C(N)c2ccccc21 (stereo not drawn),1.3,40.7,-1.8,96.7*,0.1,-5.6,7.6,159.3*
CCN(CC)S(=O)(=O)c1cccc(-c2nc3n(n2)Cc2ccccc2-3)c1,-0.7,42.7,1.8,18.6,-0.1,2.3,.,.
Cn1c(SCC(=O)NCc2ccc(F)cc2)nc2c([nH]c3ccccc32)c1=O,2.0,18.9,.,126.3*,.,.,96.9*,90.5*
COCCCNc1nc(-c2ccc(Cl)cc2)nc2ccccc12,-0.7,.,-1.5,98.0*,-0.1,-6.8,91.2*,29.7*
Cc1ccc(N(C(=O)c2csnn2)C(C(=O)NC2CCCCC2)c2ccco2)cc1 (stereo not drawn),0.3,40.4,-6.9,0.6,-0.3,1.8,.,.
SMILES,MsrA inhibitor,AI-2 QS mod,MsrA act,AHR activator,TbMetRS inhib,HTR2A ag,AHR act cf,PXR act counter
CCn1c(=O)c(C(=O)Nc2ncccc2C)c(O)c2ccccc21,1.8,10.5,-4.8,111.2*,-0.1,7.2,96.1*,26.4*
N#C/C(=C\c1cccs1)c1nc2ccccc2[nH]1,1.0,34.2,-6.6,30.2,0.9,1.2,.,.
CCOc1ccccc1NC(=O)c1cnc2n(c1=O)CCS2,1.4,27.2,-0.9,88.4*,-0.3,3.9,64.5*,55.2*
COc1ccc(-c2oc3ccc(-c4ccc(OC)nc4)cc3c2C#CC2(O)CCCCC2)cc1,1.7,1.5,-0.3,8.4,-0.5,7.2,.,.
Cc1csc(-c2coc3cc(O)cc(C)c3c2=O)n1,0.0,23.5,-7.7,94.9*,-0.9,-2.2,125.7*,20.9*
Cc1cc(C(=O)Cn2nc(C(=O)O)c3ccccc3c2=O)c(C)n1CCc1ccc(F)cc1,-0.6,-6.5,-3.2,14.4,-0.5,6.1,.,.
COc1ccc2c(c1)O[C@H](c1ccc3c(c1)OCO3)[C@@H](O)C2=O,.,5.8,1.9,86.7*,-0.1,-5.2,94.8*,26.1*
CCCCCOc1ccc(Cn2ccnc2)cc1[N+](=O)[O-],0.8,35.1,-3.8,101.1*,-0.4,-2.1,75.2*,53.1*
CCCC(=O)N(Cc1cc(=O)[nH]c2ccccc12)c1ccccc1C,0.1,6.9,-0.3,14.2,-0.8,0.1,.,.
c1ccc(CCn2nnnc2C(c2cccs2)N2CCOCC2)cc1 (stereo not drawn),0.1,12.5,-8.1,0.9,-0.2,-2.5,.,.
Cc1cc(N2CCN(c3ccccc3)CC2)nc2ccccc12,0.8,21.7,-4.7,124.9*,-0.9,1.1,106.0*,19.6*
O=S1(=O)N[C@H](Cc2ccccc2)COc2cc(Br)ccc21,0.4,.,.,.,.,.,.,.
Cc1cc2c(nc1C)CCCN2S(=O)(=O)c1ccccc1,1.1,.,.,.,.,.,.,.
CCN(CC)C(=O)Cn1cc(C(=O)C(=O)N2CCc3ccccc32)c2ccccc21,2.4,5.7,-2.4,97.8*,-0.4,0.1,88.5*,243.2*
CCN(C(=O)c1c([N+](=O)[O-])cnn1C)c1ccccc1,-0.8,.,-2.6,.,0.3,1.2,.,.
COc1cccc2c(=O)c3c([nH]c12)OC(C)(C)C3,1.4,28.0,-6.1,0.3,-0.3,1.3,.,.
Cc1cc(-c2ccc(N3CCOCC3)cc2)nc2ccccc12,2.0,22.3,-3.4,.,-0.2,-1.1,.,51.7*
N/C(=N\OC(=O)c1ccccc1Cl)c1cccnc1,-0.8,14.5,-0.2,102.1*,-0.9,-2.7,103.9*,5.2
Cn1c(SCC(=O)NC2CCCC2)nnc1-c1ccco1,-0.8,26.1,-2.3,-0.4,-0.2,0.2,.,.
Cc1ccc2c(c1)Oc1ccc([N+](=O)[O-])cc1C(=O)N2,-0.6,7.7,-3.7,88.0*,0.7,-5.7,81.7*,67.6*

# Bioassay records deposited in PubChem by several laboratories.
